Screens (PubChem BioAssay)
PLAP activator – activates human placental alkaline phosphatase; purified PLAP enzyme, luminescent substrate read-out; active compounds read high; activation fold at 20 µM; 96,000 tested, 1.2% active; AID 696; in the data active = activation fold above about 2
Target sequence (P05187 whole entry, looked up): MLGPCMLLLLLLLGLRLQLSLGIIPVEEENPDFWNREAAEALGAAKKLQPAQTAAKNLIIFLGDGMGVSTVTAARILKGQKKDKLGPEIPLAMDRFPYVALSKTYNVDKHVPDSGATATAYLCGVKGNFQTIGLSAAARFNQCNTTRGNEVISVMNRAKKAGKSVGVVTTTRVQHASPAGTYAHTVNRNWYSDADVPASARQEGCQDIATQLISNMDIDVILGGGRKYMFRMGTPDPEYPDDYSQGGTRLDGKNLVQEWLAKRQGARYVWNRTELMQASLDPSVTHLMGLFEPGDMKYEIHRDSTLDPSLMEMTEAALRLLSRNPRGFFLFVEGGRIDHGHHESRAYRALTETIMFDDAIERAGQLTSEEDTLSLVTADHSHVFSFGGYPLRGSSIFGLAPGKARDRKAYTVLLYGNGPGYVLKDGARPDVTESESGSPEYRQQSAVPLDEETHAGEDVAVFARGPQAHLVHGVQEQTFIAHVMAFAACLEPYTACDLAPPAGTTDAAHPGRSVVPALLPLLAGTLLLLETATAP
tolC growth inh – E. coli tolC mutant growth inhibition; 65,000 tested, 2.2% active; E. coli BW25113 tolC mutant growth, OD615; growth inhibition, % at 10 µM (by protocol);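 active = growth inhibition at or above a cutoff equal to the mean over every tested compound plus 3 SD, cut at about 60% in these data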;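 also: growth measured after 20 h incubation at 37 °C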
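Doses: one dose of 10 µM final / Material: E. coli BW25113 ΔtolC::kan, tolC deletion mutant strain / Buffer or medium: LB with kanamycin 50 µg/mL / Evaluation: percent growth inhibition / Detection: optical density read at 615 nm / Incubation: 37 °C, 20 h exposure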
Ecoli WT expand – growth inhibitors of E. coli BW25113 wild type; 98,000 tested, 0.15% active; OD600 absorbance; growth inhibition, % at 100 µM;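 active = growth inhibition above about 50% at one test dose, limit read from the data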;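 also: growth measured after 20 h incubation at 37 °C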
PostGolgi ctrl – inhibits growth of the yeast control strain. inhibition, % at 10 µM. efflux-deficient yeast background strain, growth absorbance A615, 16 h. AID 738. 98,000 tested, 5% active
HePTP inh – inhibitors of human HePTP phosphatase; recombinant HePTP phosphatase activity, OD absorbance; inhibition, % at 20 µM; 110,000 tested, 0.64% active; AID 521; in the data active = inhibition above about 50%;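 also: plate controls were vehicle for no effect and reference inhibitor for full effect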
PostGolgi yeast – growth inhibition of a yeast mutant, post-Golgi transport screen; inhibition, % at 10 µM; 98,000 tested, 0.9% active; post-Golgi transport phenotypic cell assay;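 also: yeast cells grown in 1536-well plates; yeast grown about 18 h at 30C before absorbance read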
Numbers without * were called inactive; . = not tested or not shown. Shown are actives, neighbours in structure and some others; about 5.4% of the full set was active somewhere. Rule as the data show it, unless noted: active = inhibition above about 30%; inactive = the rest.

SMILES	PLAP activator	tolC growth inh	Ecoli WT expand	PostGolgi ctrl	HePTP inh	PostGolgi yeast
O=C1c2ccccc2C(Nc2ccc(Cl)cn2)N1Cc1ccccc1 (stereo not drawn)	1.2	.	9	58*	.	3
Ic1ccc(-c2csc(Nc3ccc(Oc4ccccc4)cc3)n2)cc1	.	.	.	.	4	.
Oc1c(C(c2cccs2)N2CCN(c3cccc(Cl)c3)CC2)sc2ncnn12 (stereo not drawn)	1.7	100*	3	2	4	4
N=c1c(S(=O)(=O)c2ccccc2)cc2c(=O)n3ccccc3nc2n1CCN1CCOCC1	.	-12	.	.	-1	.
CCNC(=O)/C(C#N)=C/c1ccc(O)c(OCC)c1	.	.	.	.	3	.
Cc1ccc(C(C)C)c(OCC(=O)Nc2ccc(NC(=O)c3ccco3)cc2)c1	.	.	.	.	-2	.
CCOC(=O)n1c(=O)n(Cc2c(Cl)cccc2Cl)c2ccccc21	1	.	-4	9	.	7
Cc1nn(Cc2ccccc2)c(C)c1NC(=O)c1cc(-c2ccco2)on1	.	0	-8	4	7	-1
CN(C)S(=O)(=O)Oc1ccsc1C(=O)Nc1ccc(Cl)c(Cl)c1	0.9	.	-11	45*	.	-3
Cc1sc2ncn(CC(=O)N(CC(=O)NC3CCCC3)Cc3cccs3)c(=O)c2c1C	1.3	21	-9	10	5	1
Cc1sc2nc(CN3CCOCC3)nc(Oc3ccc(NC(=O)c4ccco4)cc3)c2c1C	.	-7	0	29	13	5
Clc1ccc(CN2CCC(c3nc4ccc(Cl)cc4[nH]3)CC2)cc1	1.5	.	46	5	.	10
Cc1cc(C)n(C(=O)c2ccc(NC(=O)C3COc4ccccc4O3)cc2)n1 (stereo not drawn)	1	42	-16	33*	11	-18
Cc1ccc(C(=O)O/N=C/c2c(C(F)(F)F)nn(C)c2Sc2ccc(Cl)cc2)cc1	0.8	.	-14	6	.	19
CCc1cc(C(=O)Cc2nc3ccccc3[nH]2)c(O)cc1O	2.3*	13	16	0	9	-1
Cc1ccc(C2CC(c3ccccc3)=NN2C(=O)CSc2nnc(-c3ccc(Cl)cc3)o2)o1 (stereo not drawn)	1	.	-12	25	.	17
COC(=O)c1ccccc1NC(=O)CSc1nnnn1C1CCCCC1	1	49	-2	30	-3	5
Cc1ccc(OCCCn2c(CO)nc3ccccc32)cc1	1.6	38	9	7	10	37*
CC(NS(=O)(=O)c1ccccc1)C(c1cccs1)N1CCN(c2ccccc2)CC1 (stereo not drawn)	1.2	27	-8	39*	10	-5
COc1ccc(OC)c(S(=O)(=O)Nc2ccc(O)c(Sc3ncn[nH]3)c2)c1	1.5	0	-1	43*	-7	-5
CN(C)CCNC(=O)Cn1nc(C(F)F)cc1C1CC1	0.9	-7	3	32*	8	-3
CCOc1ccccc1-n1c(SCC(=O)N2CCOCC2)nnc1-c1ccccn1	1.4	-25	1	0	5	7
CCN1CCCC1CN(Cc1cc2cc(C)ccc2[nH]c1=O)C(=O)Nc1ccccc1OC (stereo not drawn)	1.6	-12	6	34*	8	7
Cc1cc(C)nc(-n2nc(C)cc2Nc2ccccc2)n1	1.5	76*	2	14	7	5
O=C(O)C1C2C=CC(O2)C1C(=O)Nc1ccc(F)c(Cl)c1 (stereo not drawn)	.	.	.	.	-1	.
SMILES	PLAP activator	tolC growth inh	Ecoli WT expand	PostGolgi ctrl	HePTP inh	PostGolgi yeast
CCOC(=O)c1cc(C(C)=O)n2ccccc12	1	.	7	13	.	4
Cc1cc(NC(=O)c2ccccc2F)n(-c2nc3ccccc3[nH]2)n1	1.1	16	-8	17	1	-3
CCn1c(SCC(=O)Nc2nnc(C)s2)nc2c(c1=O)SC(C)C2 (stereo not drawn)	1.1	-17	-5	39*	5	-7
Cc1cc(NC(=O)CN2C(=O)NC(Cc3ccccc3)C2=O)no1 (stereo not drawn)	0.7	.	2	7	.	-3
CC(=O)Oc1ccc2c(C)cc(=O)oc2c1	0.8	.	18	-1	.	-5
Cc1ccc(NC(=S)Nc2ccc(F)cc2)cc1C	.	.	.	.	7	.
Cc1ccc(C)c(NC(=S)NNC(=O)c2sccc2C)c1	2.6*	.	-5	5	.	-3
O=C(Nc1cccnc1)Nc1ccc(F)c(Cl)c1	1	49	61*	13	-1	2
c1ccc(-c2nc(-c3ccccn3)no2)cc1	.	.	.	.	0	.
CN1CCN(c2cc(-c3ccccc3)nc3cc(-c4ccc(F)cc4)nn23)CC1	1.8	.	-5	73*	.	23
CS(=O)(=O)N1CCN(c2ccccc2NC(=O)c2cccs2)CC1	1	2	2	3	7	3
O=C(CSc1nc(-c2ccco2)cc(C(F)(F)F)n1)N1CCSCC1	.	16	.	.	.	.
CC(C)c1c(O)nc(SCC(=O)N2CCOCC2)[nH]c1=O	0.9	.	-9	8	.	-13
COc1ccccc1C1CN=NC12CCCc1ccccc1C2=O (stereo not drawn)	1	.	3	35*	.	-14
Cc1cc2n(n1)C(c1c[nH]c3ccccc13)Nc1ccccc1-2 (stereo not drawn)	1.2	32	11	55*	3	11
Clc1ccc(Cn2cc(/C=N/n3cnnc3)c3ccccc32)cc1	1.2	36	3	42*	2	-4
Cc1ccc(-c2cc(C(F)(F)F)n3ncc(C(=O)Nc4cccnc4)c3n2)cc1	.	.	.	.	-4	.
O=C(c1ccco1)N1N=C(c2cccs2)CC1c1ccc(F)cc1 (stereo not drawn)	1	.	-1	35*	.	14
COC(=O)c1ccc(CSc2nc(-c3ccccc3)cs2)o1	0.8	8	-5	9	4	16
CCN(c1cccc(C(F)(F)F)c1)S(=O)(=O)c1ccc2c(c1)CCN2C(=O)C1CC1	1.2	69*	2	17	-4	0
CCn1c(SCC(=O)Nc2ccc3c(c2)oc2ccccc23)nnc1-c1ccc(N)cc1	1.5	.	-5	18	.	42*
CC1=[N+]([O-])C(C)(C)CC(C)(C)c2ccccc21	0.9	-23	4	30*	8	5
O=C(Nc1ccc(Br)c(Cl)c1)c1ccccc1Cl	.	.	.	.	3	.
CCN(CC)C(=O)Nc1cnc2ccccc2c1	0.8	-11	-1	33*	11	3
O=C(Nc1nc2ccccc2s1)C1CC(=O)N(c2ccc(Br)cc2)C1 (stereo not drawn)	1.3	.	-6	46*	.	-9
CS(=O)(=O)N(CC(=O)N1CCN(Cc2ccc3c(c2)OCO3)CC1)Cc1ccc(Cl)cc1	1.6	.	-5	4	.	-1
Cn1c(=O)n(CCc2ccccc2)c(=O)c2c1nc1n2CCCN1Cc1ccccc1	1.1	26	-16	13	6	5
Cn1nnc(C(O)CNCc2cccs2)n1 (stereo not drawn)	0.9	-31	-4	9	12	-3
